# High-throughput results deposited in PubChem BioAssay by several laboratories.
# MC4R barr agon – human MC4R agonism via beta-arrestin; AID 540308; activation, % at 8.9 µM; U2OS MC4R beta-arrestin complementation, luminescence; percent of melanotan II response, DMSO zero; P32245; hit rate 0.98% among 360,000;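 active = activation above a per-plate cutoff, the mean activation of sample wells on that plate plus 3 SD, cut at about 8% in these data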
# Target sequence (P32245 whole entry, looked up): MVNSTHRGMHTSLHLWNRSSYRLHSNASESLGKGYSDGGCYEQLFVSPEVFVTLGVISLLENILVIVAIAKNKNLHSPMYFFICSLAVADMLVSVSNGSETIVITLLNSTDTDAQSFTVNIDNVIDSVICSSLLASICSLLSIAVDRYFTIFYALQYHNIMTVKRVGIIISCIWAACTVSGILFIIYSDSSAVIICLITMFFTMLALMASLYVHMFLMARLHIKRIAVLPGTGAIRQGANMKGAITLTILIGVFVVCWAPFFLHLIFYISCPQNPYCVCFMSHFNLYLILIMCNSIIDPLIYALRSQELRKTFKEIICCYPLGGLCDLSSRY
# TAAR1 antag – antagonists of human TAAR1 | Q96RJ0 | CHO RD-HGA16 TAAR1, Fluo-8 calcium fluorescence, antagonist | inhibition, % at 3 µM | hit rate 1.5% among 360,000 | AID 624466;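 active = inhibition above a per-plate cutoff, the mean inhibition of test compounds on that plate plus 3 SD, cut at about 49% in these data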;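 note: 0% = DMSO plus EC80 beta-PEA response and 100% = DMSO alone without agonist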
# Target sequence (Q96RJ0 whole entry, looked up): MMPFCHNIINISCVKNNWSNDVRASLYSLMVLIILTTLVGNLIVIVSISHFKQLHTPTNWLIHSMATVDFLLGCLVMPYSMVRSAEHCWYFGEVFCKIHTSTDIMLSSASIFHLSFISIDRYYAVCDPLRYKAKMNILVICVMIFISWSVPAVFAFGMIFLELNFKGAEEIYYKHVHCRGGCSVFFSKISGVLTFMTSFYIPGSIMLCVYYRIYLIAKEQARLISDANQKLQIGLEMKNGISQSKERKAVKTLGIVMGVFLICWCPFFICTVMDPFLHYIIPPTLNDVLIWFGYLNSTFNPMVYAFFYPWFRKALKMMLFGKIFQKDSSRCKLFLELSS
#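 Material: CHO RD-HGA16 cells bearing hTAAR1; compound dosing: one-point dosing, 3 µM nominal final; schedule: dye loading 75 min at 37 °C, then 30 min room temperature; measured by: calcium fluorescence with Fluo-8; control set: vehicle and agonist controls; replication: n of 1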
# MC4R antagonist – antagonists of human melanocortin 4 receptor (MC4R) | P32245 | MC4R-expressing cells, MTII-stimulated cAMP, LANCE TR-FRET | inhibition, % at 6.5 µM | hit rate 0.48% among 360,000 | AID 540295;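 active = inhibition above its plate's cutoff, the mean of tested wells on that plate plus 3 SD, cut at about 29% in these data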;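 note: 0% = Melanotan II alone and 100% = Melanotan II plus saturating MCL0020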
#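 System – human MC4R-expressing U2OS cells · Also added – Melanotan II · Dosing – one concentration, 6.5 µM nominal · Timing – 30-min compound, 1-h challenge, 1-h detection, room temperature · Measured by – Eu-cAMP/anti-cAMP TR-FRET, emission 671 nm · Replicates – singlicate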
# HTR2A ag – activates the mouse 5-HT2A serotonin receptor. activation, % at 7.6 µM. hit rate 0.66% among 360,000. CHO-K1 mHTR2A beta-arrestin complementation, luminescence; percent of 30 µM serotonin response. P35363;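 active = activation above a run cutoff, the mean activation of all tested compounds plus 3 SD, cut at about 14% in these data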;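 note: 0% = plate median of compound wells and 100% = 30 µM serotonin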
# TAAR1 ag – agonists of human TAAR1. activation, % at 3 µM. AID 624467. Q96RJ0. hit rate 0.99% among 360,000. CHO RD-HGA16 TAAR1, Fluo-8 calcium fluorescence; vehicle wells 0%, saturating PEA agonist 100%;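 active = activation above the mean activation of all test compounds in the run plus 3 SD, cut at about 38% in these data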
#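 Test system: RD-HGA16 (CHO) cells co-expressing Gα16 and hTAAR1 / Benchmarks: DMSO vehicle as 0%, PEA at EC100 as 100% / Repeats: no replicates (n 1) / Measure: % activation from peak over basal fluorescence ratio, DMSO-to-PEA scaled / Timing: 17-24 h plating, Fluo-8 75 min 37 °C, 30 min RT / Technique: kinetic Fluo-8 calcium fluorescence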
# Beta2AR agonist – activates human beta-2 adrenergic receptor causing internalization; Am2.2-beta2AR cells, FAP receptor internalization, flow cytometry; hit rate 0.43% among 340,000; response, % (test concentration not listed); P07550;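 active = response above a set limit, near 3 SD of response in nonfluorescent compounds, cut at about 42% in these data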
# TAAR1 nonsel count – nonselective antagonism, TAAR1 counter-screen; hit rate 77% among 2,400; inhibition, % at 3 µM; shares compounds with TAAR1 antag; counterscreen cell line, calcium fluorescence, antagonist mode; AID 651780; in the data active = inhibition above about 22%;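 note: CHO-Ga16 host cells stimulated with ATP at an EC80 level; 0% = agonist EC80 plus vehicle and 100% = vehicle without agonist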
# TAAR1 antag conf – human TAAR1 antagonism, confirmed; shares compounds with TAAR1 antag; TAAR1-expressing cells, fluorescence antagonist read-out; inhibition, % at 3 µM; hit rate 40% among 2,400; AID 651785; in the data active = inhibition above about 49%;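 note: CHO-Ga16 host cells challenged with agonist PEA near its EC80; 0% = agonist at EC80 plus vehicle and 100% = vehicle with no agonist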
# Ga16 nonsel ag – counter-screen for TAAR1 antagonists: nonselective Ga16 agonists; AID 651953; hit rate 18% among 2,400; Ga16-expressing cells, calcium fluorescence, agonist counterscreen; activation, % at 3 µM; shares compounds with TAAR1 antag; in the data active = activation above about 12%;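 note: 0% = vehicle wells and 100% = saturating stimulus response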
# TAAR1 ag counter – counter-screen for human TAAR1 antagonists: TAAR1 agonists. shares compounds with TAAR1 antag. hTAAR1 cell line, fluorescence activation, agonist mode. activation, % at 3 µM. hit rate 2% among 2,400. AID 651955; in the data active = activation above about 37%;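 note: CHO cells stably expressing TAAR1 with calcium dye readout; 0% = DMSO vehicle and 100% = full agonist response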
# * hit, by the source's call; x = not tested or not shown. Only some compounds are listed: those with a hit (about 4.3% of all), similar ones and a draw of the others.
SMILES,MC4R barr agon,TAAR1 antag,MC4R antagonist,HTR2A ag,TAAR1 ag,Beta2AR agonist,TAAR1 nonsel count,TAAR1 antag conf,Ga16 nonsel ag,TAAR1 ag counter
O=C(c1cccc([N+](=O)[O-])c1)N1CCN(c2cccc(Cl)c2)CC1,-0.4,10.5,-9.9,-3.3,-0.3,-0.3,x,x,x,x
CC(=O)c1ccc(NC(=O)c2ccc(NC(=O)CCS(=O)(=O)c3cccs3)cc2)cc1,-0.1,86.5*,12.9,-3.4,15.8,-23.7,39.8*,64.2*,14.7*,18.4
O=C(NCCc1ccccc1)c1cccc2c1C(=O)c1ccc(N3CCOCC3)cc1S2(=O)=O,-0.3,50.5*,9.7,3.0,27.3,0.8,23.8*,43.4,9.5,10.3
Clc1cccc(Cc2c(C3CCCCC3)nc3c4ccccc4ccn23)c1,x,7.7,x,-6.5,0.1,x,x,x,x,x
Cc1nn(-c2ccccc2)c(Cl)c1C(=O)N1CCN(c2ncnc3c2cnn3-c2ccccc2)CC1,5.2,78.5*,8.7,11.3,21.2,35.2,52.1*,63.1*,13.0*,11.1
CCOc1ccc(C(C(=O)NCC2CCCO2)N(C(=O)c2snc(C(N)=O)c2N)c2cccc(F)c2)cc1 (configuration not stated),-0.2,56.2*,-2.2,-1.0,17.0,-0.8,28.3*,49.9*,10.1,22.7
Cc1cc(=O)[nH]c(SCc2csc(-c3ccccc3)n2)n1,-1.4,2.8,7.7,2.5,7.6,5.1,x,x,x,x
COC(=O)CNC(c1ccccc1)c1cc(C)ccc1NC(=O)c1cccc(Cl)c1 (configuration not stated),-0.6,66.7*,5.3,-4.9,0.4,-1.4,22.8*,46.7,3.4,8.7
COc1cc(C(=O)N/N=C/c2ccc(OC(=O)c3cccc(C)c3)c(OC)c2)ccc1O,2.4,66.1*,10.6,-3.1,20.3,11.9,38.4*,48.9*,9.4,13.7
CCc1nc2ccc(C(=O)N3CCN(C)CC3)cn2c1N(C)CCC(C)C,-2.4,-13.6,3.4,-4.5,1.7,x,x,x,x,x
COc1ccc(OC)c(C2=NOC(C(=O)N3CCN(c4ccccc4)CC3)C2)c1 (configuration not stated),1.6,-12.9,9.8,-1.8,0.5,5.9,x,x,x,x
Cc1ccc(NC(=O)CC2S/C(=N/c3nccs3)N(C)C2=O)cc1C (configuration not stated),8.6*,55.4*,-2.5,7.0,25.6,1.2,31.2*,50.4*,10.8,12.6
CCNC(=S)N/N=C/c1cccc(OCc2c(F)cccc2Cl)c1,0.3,56.8*,1.6,0.4,5.5,3.0,13.1,47.0,10.9,12.2
NC(=S)Nc1cccc(-c2n[nH]c(=S)o2)c1,-0.5,-22.4,19.6,-0.4,11.3,-0.4,x,x,x,x
CC(C)c1c(C(=O)N/N=C/c2c[nH]c3ccccc23)nnn1-c1nonc1N,-3.0,75.5*,4.2,-4.8,33.5,11.1,40.0*,61.7*,17.5*,17.9
O=C(CSc1ccc(Cl)cc1)N1CCN(c2c(Cl)cccc2[N+](=O)[O-])CC1,-0.9,65.2*,2.8,-0.1,4.9,8.3,25.0*,38.1,3.1,-2.4
CCN(CC)c1ccc(C(=O)O)cc1,0.8,8.9,13.3,-1.9,4.5,2.7,x,x,x,x
O=C(NCc1cccnc1)C1CC(c2ccccc2O)=NO1 (configuration not stated),-1.2,-7.4,-18.9,-0.9,2.2,-9.2,x,x,x,x
O=C1CC2(CCN1)CCN(Cc1ccccc1)CC2,1.0,12.1,10.4,2.3,0.5,-3.1,x,x,x,x
Oc1c(Br)cc(Br)cc1C=NCc1ccc(F)cc1,-1.3,52.0*,3.1,3.3,5.3,-2.8,27.2*,27.7,0.8,14.0
O=C(CSc1nnc(Nc2ccccc2)s1)Nc1ccc(S(=O)(=O)N2CCOCC2)cc1,-3.0,56.7*,-4.2,0.1,26.3,-2.8,36.2*,36.9,7.9,12.3
O=C(CCNC(=O)c1ccco1)Nc1ccc(OC(F)F)c(Cl)c1,0.3,-1.1,16.2,1.0,0.2,7.2,x,x,x,x
COc1ccc(S(=O)(=O)Nc2ncccn2)cc1,1.2,104.7*,12.6,-2.3,-3.4,4.7,2.7,-1.3,0.7,1.2
COc1ccccc1/C=C/C(=O)NC(=S)NCC1CCCO1 (configuration not stated),-3.1,74.1*,3.4,4.3,6.1,-1.9,27.0*,52.0*,4.8,6.7
Cn1cc(Br)c(C(=O)N/N=C/c2cccc(OC3CSC3)c2)n1,-2.4,20.2,3.6,4.9,7.8,-6.9,x,x,x,x
COc1ccc(CN(C)S(=O)(=O)c2c(C)noc2C)cc1OC,-2.2,7.5,2.2,0.0,1.8,4.4,x,x,x,x
O=[N+]([O-])c1ccccc1CN1CCN(c2ncccn2)CC1,0.9,-2.8,0.0,6.4,1.0,0.2,x,x,x,x
